The results in this text go back to paper PMC3638295 (International Journal of Medical Sciences, 2013).

No end group written: not given here.

The subject of one data set is DENV-2. The experiment in a line: Plaque formation assay. Format: cell-based, DENV-2 (strain New Guinea C). The note with it: dose-response curve. In short, it runs like this: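 LLC-MK2 monkey kidney cells (passage <50; DMEM + 10% FBS, 37°C, 5% CO2) were seeded at 3×10^5 cells/well and exposed to a mixture of about 200 PFU DENV-2 New Guinea C (grown in C6/36 cells) and peptide. Plaques per well were counted and normalized to untreated controls as percent inhibition. Run in triplicate.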

The test system of the next data set is LLC-MK2 cells. The experiment in a line: Cytotoxicity, MTS cell viability assay. Format: cell-based, Rhesus Monkey. The note with it: 1 to 500 µM peptide, 24, 48 and 72 hours, triplicate. (Formazan colour is commonly taken as a measure of viable cells.)

Usually IC50 stands for the point on the concentration scale where inhibition reaches its midpoint. Consider AGVKDGKLDF [DET4], for which, in the data set with DENV-2 (at 500 µM, mean ± SD, triplicate), the “maximum inhibition activity against DENV-2” value was 84.6% ± 5.6. Further, the half-maximal inhibitory concentration (IC50) with DENV-2 (read-out: IC50 against DENV-2, LLC-MK2 cells) turned out to be 35 µM. On to IGVRPGKLDL [DET3], for which the “Toxicity compared to untreated control” value with LLC-MK2 cells was “highest toxic effect compared to other peptides”.
